Data on five molecules can be found in ChEMBL document CHEMBL2406939, “Structure, synthesis, and biological activity of a C-20 bisacetylenic alcohol from a marine sponge Callyspongia sp” (J Nat Prod, 2013).

Active and inactive are the calls of the source. The calls are words filed in the database; no cut-off is given here.

Assay [1] can be described thus: Antiproliferative activity against temperature-sensitive rat lymphatic endothelial cells after 48 hrs by MTS assay. The conditions noted are these: Endothelial cell.
In a further assay the test system is HeLa. Description: Antiproliferative activity against human HeLa cells after 48 hrs by MTS assay. Format: functional, cell-based. The method in brief:
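HeLa cells grown in EMEM + 10% FBS at 37 °C, 5% CO2. Seeded at 3 × 10^3 cells/well in EMEM + 10% FBS, incubated 24 h, then exposed to compounds for 48 h. Viability read by MTS assay. Final DMSO ≤0.5% (v/v). IC50 from viability.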

Assay [2] is described as follows: Antiproliferative activity against temperature-sensitive rat lymphatic endothelial cells assessed as cell viability at 10 uM after 48 hrs by MTS assay. The conditions noted are these: read-out: Activity. The class given is functional. A digest of the protocol: (§1)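 TR-LE cells kept on type I collagen-coated dishes in HuMedia-EB2/EG + 10% FBS at permissive 33 °C. Seeded at 8 × 10^3 cells/well in DMEM + 10% FBS on collagen I-coated plates. Allowed 3 h to adhere, then exposed to compounds (final 0.1–100 μM) for 48 h. Viability by MTS assay. Final DMSO ≤0.5% (v/v).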

A further assay deals with Endothelial cell. Description: Antiproliferative activity against temperature-sensitive rat lymphatic endothelial cells assessed as cell viability at 100 uM after 48 hrs by MTS assay. The class given is functional, cell-based. The method in brief: as §1

Take `CC[C@]1(O)C[C@H]2CN(CCc3c([nH]c4ccccc34)[C@@](C(=O)OC)(c3cc4c(cc3OC)N(C=O)[C@H]3[C@@](O)(C(=O)OC)[C@H](OC(C)=O)[C@]5(CC)C=CCN6CC[C@]43[C@@H]65)C2)C1` [VINCRISTINE]: the figures for the IC50 (in assay [1]; in the assay with HeLa) were 80 nM and 4.3 nM, respectively.

Consider `C#CC(=O)/C=C/CCCCCCCCCC/C=C/C(O)C#C` (stereo unspecified), for which the viability at 10 µM in assay [2] was 78%.

Regarding `CC(=O)O[C@H]1C(=O)[C@@]2(C)[C@H]([C@H](OC(=O)c3ccccc3)[C@]3(O)C[C@H](OC(=O)[C@H](O)[C@@H](NC(=O)c4ccccc4)c4ccccc4)C(C)=C1C3(C)C)[C@]1(OC(C)=O)CO[C@@H]1C[C@@H]2O` [PACLITAXEL], in the assay on HeLa, the IC50 is 1.7 nM.

In the case of `C#CC(=O)/C=C/CCCCCC`, the result with Endothelial cell was inactive.

For the molecule `C#CC(O)/C=C/CCCCCC` (stereo unspecified), in the assay on Endothelial cell, the result was inactive.
